An excerpt weighted towards active compounds, which were near 3.6% of everything screened.
EBNA-1 inhibitor – EBNA-1 DNA-binding inhibitors, primary screen, biochemical, fluorescence polarization. inhibition, % at 14.8 µM. 300,000 compounds, 0.34% hits; in the data active = inhibition above about 28%
DNA FID counter – compounds displacing fluorescent DNA intercalator, primary screen, artefact control for HCV NS3 helicase inhibitor project, biochemical, FID fluorescence; DNA fluorescent intercalator displacement; inhibition, % at 7.9 µM; AID 1845, 2009; 290,000 compounds, 0.17% hits; in the data active = inhibition above about 37%;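 note: 0% = vehicle and 100% = reference compound; higher means more ethidium bromide displaced from hairpin DNA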
ZTA counter – ZTA (EBV) inhibition in EBNA-1 counter-screen | ZTA-DNA binding, fluorescence polarization | inhibition, % at 11 µM | 320,000 compounds, 0.15% hits | AID 2234; in the data active = inhibition above about 33%
Target sequence (P03206 whole entry, looked up): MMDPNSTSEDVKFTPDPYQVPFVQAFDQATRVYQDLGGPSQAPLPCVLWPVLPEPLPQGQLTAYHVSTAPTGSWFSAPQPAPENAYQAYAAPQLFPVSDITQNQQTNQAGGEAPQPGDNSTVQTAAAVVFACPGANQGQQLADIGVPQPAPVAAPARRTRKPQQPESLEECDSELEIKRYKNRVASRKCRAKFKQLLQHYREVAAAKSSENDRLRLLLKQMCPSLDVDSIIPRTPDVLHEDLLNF
NS3 helicase inh – inhibitors of HCV NS3 helicase, primary screen, biochemical, Cy5 molecular beacon fluorescence. Hepatitis C virus NS3 helicase. NS3 helicase DNA unwinding. inhibition, % at 10.9 µM. 290,000 compounds, 0.56% hits. AID 1800, 2009;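 active = inhibition above the mean of all tested compounds plus 3 SD, set per campaign, cut at about 35% in these data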;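 note: 0% = DMSO wells and 100% = thioflavine S control wells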
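System: HCV NS3 helicase fragment; control set: DMSO and thioflavine S; technique: Cy5 fluorescence at 0 and 60 min, beacon hairpin quenching; reagent: beacon DNA duplex substrate plus ATP; replicates: singlicate; schedule: 1 h reaction at 25 °C, ATP-initiated; medium: MOPS buffer pH 6.5 with MgCl2, DTT, Tween20, BSA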
GRIN3A LBD mod – binders of NR3A ligand-binding domain, primary screen, biophysical, differential scanning fluorimetry, uHTS. Glutamate receptor ionotropic, NMDA 3A (GRIN3A) ligand-binding domain. NR3A LBD differential scanning fluorimetry, Tm shift; 0% = protein alone, 100% = glycine-bound protein. Tm shift relative to glycine control, % at 25 µM. 340,000 compounds, 2.5% hits;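 active = melting temperature shift of at least 10% of the positive control shift, at one fixed dose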
FGF22 binding – binders of human FGF22 protein, primary screen, FGF22 synaptogenesis inhibitor project, biophysical, thermal shift, single point | Fibroblast growth factor 22 (Homo sapiens), Q9HCT0 | AID 651658, 2012 | 340,000 compounds, 1.5% hits | recombinant FGF22 thermal shift, SYPRO orange fluorescence; percent of sucrose octasulfate shift, DMSO zero | activity (Tm shift, normalised), % at 9.99 µM;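 active = mean Tm shift, scaled 0 neutral to 100 positive control, at about 1.3% or above, every replicate too, limit read from the data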
Target sequence (Q9HCT0 whole entry, looked up): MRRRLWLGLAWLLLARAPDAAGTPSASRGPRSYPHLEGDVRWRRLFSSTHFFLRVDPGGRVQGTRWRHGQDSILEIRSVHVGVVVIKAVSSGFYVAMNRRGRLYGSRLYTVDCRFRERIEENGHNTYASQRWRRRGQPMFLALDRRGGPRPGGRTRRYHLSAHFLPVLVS
* hit, by the source's call.

Results for COc1ccc2c3c([nH]c2c1)[C@@H](CO)N(C(=O)NC(C)C)CC31CCN(Cc2ccc(F)cc2)CC1 ?
FGF22 binding: 0

Results for O=C(N[C@@H]1CC[C@H](CC(=O)N2CCOCC2)O[C@@H]1CO)c1cccc(F)c1 ?
FGF22 binding: 0

Results for CCOC(=O)c1c(C)[nH]c(C(=O)COC(=O)/C=C/c2ccc(OC(F)F)cc2)c1C ?
EBNA-1 inhibitor: -2; DNA FID counter: -6; ZTA counter: 9; NS3 helicase inh: 13; GRIN3A LBD mod: 13*

How did O=C(Nc1cccc(O)c1)c1cc(-c2ccccc2Cl)on1 do in these assays?
EBNA-1 inhibitor: -3; DNA FID counter: -5; ZTA counter: 3; NS3 helicase inh: -1; GRIN3A LBD mod: 30*; FGF22 binding: 0

How did Cc1cc(NC(=O)CCNS(=O)(=O)c2cc(Br)cnc2N)ccc1Br do in these assays?
EBNA-1 inhibitor: 1; DNA FID counter: 1; ZTA counter: -1; NS3 helicase inh: -3; GRIN3A LBD mod: 21*

How did O=C(O)c1cccc([N+](=O)[O-])c1C(=O)Nc1nc2ccccc2s1 do in these assays?
EBNA-1 inhibitor: 7; DNA FID counter: 13; ZTA counter: -7; NS3 helicase inh: -18; GRIN3A LBD mod: -1; FGF22 binding: 43*

Results for Cc1ccc(S[C@]2(C(=O)NC(C)C)CC(=O)N(C3CCCCC3)[C@@H]2c2ccc(CO)cc2I)cc1 ?
FGF22 binding: -1

How did Cc1cccc(N2CCN(C(=O)CCN3C(=O)C4C5C=CC(C5)C4C3=O)CC2C)c1 (configuration not stated) do in these assays?
EBNA-1 inhibitor: -2; DNA FID counter: -32; ZTA counter: -15; NS3 helicase inh: -10; GRIN3A LBD mod: -2; FGF22 binding: 44*

How did O=C(Nc1ccc(F)cc1)N[C@H]1CC[C@H](CCNS(=O)(=O)c2ccccc2F)O[C@@H]1CO do in these assays?
FGF22 binding: 0

How did COC(=O)c1ccc(CN2CC(=O)N3[C@@H](CO)[C@@H](c4ccc(Br)cc4)[C@@H]3C2)cc1 do in these assays?
FGF22 binding: 0

What do the screens show for `COc1cc(/C=N/NC(=O)c2cc(-c3ccccc3)nc3ccccc23)ccc1O`?
EBNA-1 inhibitor: -18; DNA FID counter: -18; ZTA counter: -17; NS3 helicase inh: -12; GRIN3A LBD mod: 6; FGF22 binding: 0

Results for CO[C@@H](CN(C)C(=O)c1cc(Cl)cc(Cl)c1)[C@@H](C)CN(C(=O)Nc1ccc(F)cc1)[C@@H](C)CO ?
FGF22 binding: 0

Results for Cc1cccc(NC(=O)CCCN2C(=O)c3cccc4cccc(c34)C2=O)c1 ?
EBNA-1 inhibitor: 8; DNA FID counter: -1; ZTA counter: 9; NS3 helicase inh: 5; GRIN3A LBD mod: 2

Results for COc1ccc(OC)c(NC(=O)c2cc(-c3cc(C)cc(C)c3O)n[nH]2)c1 ?
EBNA-1 inhibitor: 0; DNA FID counter: -12; ZTA counter: -14; NS3 helicase inh: 3; GRIN3A LBD mod: 20*; FGF22 binding: -1

Results for O=C(C[C@@H]1CC[C@@H]2[C@H](COC[C@H](O)CN2C(=O)Cc2ccccc2)O1)NC1CCCC1 ?
FGF22 binding: 1

What do the screens show for `CCNC(=O)n1cc(-n2cncn2)c(-c2ccccc2)n1`?
EBNA-1 inhibitor: -13; DNA FID counter: -2; ZTA counter: -9; NS3 helicase inh: -1; GRIN3A LBD mod: 2; FGF22 binding: 43*

How did CN(CC(=O)Nc1cccc(F)c1)C(=O)c1cn(-c2ccccc2)nc1-c1cccs1 do in these assays?
EBNA-1 inhibitor: 0; DNA FID counter: -23; ZTA counter: -18; NS3 helicase inh: -28; GRIN3A LBD mod: 23*; FGF22 binding: 0

What do the screens show for `O=C1CC(SC2=NCCS2)C(=O)N1c1ccc(Cl)cc1` (configuration not stated)?
EBNA-1 inhibitor: 17; DNA FID counter: 0; ZTA counter: -12; NS3 helicase inh: -1; GRIN3A LBD mod: 24*

Results for Nc1nonc1-n1nnc(C(=O)N/N=C/c2ccc(OCc3ccccc3)cc2)c1CN1CCCCC1 ?
EBNA-1 inhibitor: 5; DNA FID counter: -9; ZTA counter: 18; NS3 helicase inh: -29; GRIN3A LBD mod: 18*; FGF22 binding: 0

What do the screens show for `Cc1ccc(S(=O)(=O)Nc2ccc3c(c2)C(=O)N([C@@H](C)CO)C[C@@H](C)[C@H](CN(C)C)O3)cc1`?
FGF22 binding: 0

Results for C[C@H](CO)N1C[C@H](C)[C@H](CN(C)S(=O)(=O)c2ccccc2)Oc2ncc(C#CCN(C)C)cc2C1=O ?
FGF22 binding: 0

What do the screens show for `COc1ccc(OCCOC(=O)Nc2ccccc2)cc1`?
EBNA-1 inhibitor: -3; DNA FID counter: -10; ZTA counter: -3; NS3 helicase inh: -8; GRIN3A LBD mod: 33*

Results for C[C@@H]1CCCCO[C@@H](CN(C)S(C)(=O)=O)[C@H](C)CN([C@@H](C)CO)C(=O)c2cc(NC(=O)c3ccccc3)ccc2O1 ?
FGF22 binding: 0

What do the screens show for `Brc1ccc(CSc2nnc(-c3ccccn3)n2Cc2ccco2)cc1`?
EBNA-1 inhibitor: -19; DNA FID counter: -28; ZTA counter: -1; NS3 helicase inh: -7; GRIN3A LBD mod: 1

Results for Cn1cnc(S(=O)(=O)N[C@@H]2CC[C@@H](CC(=O)N3CCN(c4ccccc4)CC3)O[C@H]2CO)c1 ?
FGF22 binding: 0

What do the screens show for `CCOC(=O)c1ccc(NC(=O)COc2ccc(-n3cnnn3)cc2)cc1`?
EBNA-1 inhibitor: -2; DNA FID counter: -9; ZTA counter: -8; NS3 helicase inh: -3; GRIN3A LBD mod: 31*

What do the screens show for `Cc1cc(C(=O)OC(C(=O)Nc2cccc(C(F)(F)F)c2)c2ccccc2)c(C)o1` (configuration not stated)?
EBNA-1 inhibitor: 0; DNA FID counter: -5; ZTA counter: 3; NS3 helicase inh: -9; GRIN3A LBD mod: 13*

Results for CC(OC(=O)c1ccc(NS(=O)(=O)c2ccc3[nH]c(=O)[nH]c3c2)cc1)C(N)=O (configuration not stated) ?
EBNA-1 inhibitor: -3; DNA FID counter: -4; ZTA counter: 0; NS3 helicase inh: 4; GRIN3A LBD mod: 2; FGF22 binding: 0
